Converted amounts (≈) assume the structure as drawn. Where a SMILES comes first, the peptide text is derived from it. Bridges are numbered along the chain shown (N, C = ends). [ ]: non-standard residue; d: D form. Orn = NCCC[C@H](N)C(=O)O; Mpa = O=C(O)CCS
Assays:
[1] = Oral bioavailability in rat; format: ADME, organism-based; details: in vivo
[2] = Clearance in dog; format: ADME, organism-based, Canis lupus familiaris; details: in vivo
How it was run: (§1)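 Dog pharmacokinetics, n = 3; dosed at 0.6 mg/kg in 5% DMSO/95% PEG400. AUC reported as ng·h mL⁻¹ and clearance as mL min⁻¹ kg⁻¹.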

[3] = Oral bioavailability in dog; format: ADME, organism-based, Canis lupus familiaris; details: in vivo
[4] = Clearance in rat; format: ADME, organism-based; details: in vivo
How it was run: (§2)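 Rat pharmacokinetics, n = 4; dosed at 5 mg/kg in 5% DMSO/95% PEG400. AUC in ng·h mL⁻¹, clearance in mL min⁻¹ kg⁻¹, half-life in h.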

[5] = Lipophilicity, log D by CHI method; format: physicochemical; details: read-out: Log D
How it was run: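 Lipophilicity determined by an HPLC-based method.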

Oxytocin receptor [6] = molecular target: T1, Oxytocin receptor (Homo sapiens, UniProt P30559); assay: Displacement of [3H]oxytocin from human OTR
T1 sequence (P30559 whole entry): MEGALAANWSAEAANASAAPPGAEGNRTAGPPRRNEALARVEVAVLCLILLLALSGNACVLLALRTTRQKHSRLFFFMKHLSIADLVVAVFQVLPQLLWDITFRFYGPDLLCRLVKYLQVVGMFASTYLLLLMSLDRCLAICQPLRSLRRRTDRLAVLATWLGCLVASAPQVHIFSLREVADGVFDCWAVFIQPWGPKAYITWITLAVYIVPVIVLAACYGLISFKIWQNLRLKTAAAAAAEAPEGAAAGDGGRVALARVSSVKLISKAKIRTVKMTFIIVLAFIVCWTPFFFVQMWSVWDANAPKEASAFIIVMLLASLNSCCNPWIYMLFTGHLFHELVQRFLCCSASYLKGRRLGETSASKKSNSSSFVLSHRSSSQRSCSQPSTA

[7] = AUC in rat; format: ADME, organism-based; parameters: concentration or dose not given beside the values; details: plasma; how it was run: as §2
[8] = Solubility of the compound; format: physicochemical
How it was run: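 Aqueous solubility (mg mL⁻¹) measured by precipitation followed by HPLC.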

[9] = AUC in dog; format: ADME, organism-based, Canis lupus familiaris; parameters: concentration or dose not given beside the values; details: plasma; how it was run: as §1
Rattus norvegicus = assay: Reduction in oxytocin-induced uterine contraction in iv dosed anaesthetized rat; format: functional, organism-based
How it was run: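 Anaesthetized rats; uterine contractions elicited by iv oxytocin at a standard dose of 0.3 ug/kg. Test compound then given iv in rising doses (0.1, 0.3, 1 mg/kg) and the fall in contractility recorded. Plasma IC50 taken as the plasma concentration giving 50% inhibition of the response to the standard oxytocin dose.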

Oxytocin receptor [10] = molecular target: T2, Oxytocin receptor (Rattus norvegicus, UniProt P70536); assay: Displacement of [3H]oxytocin from rat OTR
T2 sequence (P70536 whole entry): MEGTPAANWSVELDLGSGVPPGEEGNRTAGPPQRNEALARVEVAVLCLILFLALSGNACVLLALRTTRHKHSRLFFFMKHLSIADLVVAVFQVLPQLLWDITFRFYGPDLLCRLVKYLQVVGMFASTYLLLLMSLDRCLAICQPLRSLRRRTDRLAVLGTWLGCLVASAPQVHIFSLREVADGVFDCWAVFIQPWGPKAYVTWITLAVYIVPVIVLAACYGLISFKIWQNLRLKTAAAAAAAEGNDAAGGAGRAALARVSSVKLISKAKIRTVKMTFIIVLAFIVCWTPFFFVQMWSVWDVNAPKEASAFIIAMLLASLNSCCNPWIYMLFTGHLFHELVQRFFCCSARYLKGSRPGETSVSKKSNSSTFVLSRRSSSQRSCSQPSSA

| Structure (SMILES) | bioavailability [1] [%] | clearance [2] [mL/min/kg] | bioavailability [3] [%] | clearance [4] [mL/min/kg] | chromatographic logD [5] | Ki (Oxytocin receptor [6]) [nM] | AUC [7] [ng·h/mL] | solubility [8] [µg/mL] | AUC [9] [ng·h/mL] | Activity (Rattus norvegicus) [mg/kg] | IC50 (Rattus norvegicus; Rattus norvegicus) [nM] | Ki (Oxytocin receptor [10]) [nM] |
| --- | --- | --- | --- | --- | --- | --- | --- | --- | --- | --- | --- | --- |
| CC(C)C[C@@H]1C(=O)N[C@H](C2Cc3ccccc3C2)C(=O)N1[C@@H](C(=O)NC(C)C)c1ccc(N(C)C)cc1 | 2 | 15 | 50 | 48 | – | – | – | – | – | – | – | – |
| CC(C)C[C@@H]1C(=O)N[C@H](C2Cc3ccccc3C2)C(=O)N1[C@@H](C(=O)NCCN1CCCCC1)c1ccc(F)cc1 | – | – | – | – | 2 | – | – | – | – | – | – | – |
| Cc1ccc([C@H](C(=O)NC(C)C)N2C(=O)[C@@H](C3Cc4ccccc4C3)NC(=O)[C@H]2CC(C)C)o1 | – | – | – | – | 3.3 | – | – | – | – | – | – | – |
| CC(C)C[C@@H]1C(=O)N[C@H](C2Cc3ccccc3C2)C(=O)N1[C@@H](CO)c1ccc(F)cc1F | – | – | – | – | – | 12.6 | 567 | – | – | – | – | – |
| CC(C)C[C@@H]1C(=O)N[C@H](C2Cc3ccccc3C2)C(=O)N1[C@@H](C(=O)N(C)CCO)c1ccc(F)cc1F | 55 | 6 | 14 | 19 | 2.8 | 0.126 | 2350 | 159 (≈ 310 µM) | 200 | – | – | – |
| CC(C)C[C@@H]1C(=O)N[C@H](C2Cc3ccccc3C2)C(=O)N1[C@@H](C(=O)N(C)Cc1ccccn1)c1ccc(F)cc1 | – | – | – | – | 3.2 | – | – | – | – | – | – | – |
| CC(C)C[C@@H]1C(=O)N[C@H](C2Cc3ccccc3C2)C(=O)N1[C@@H](C(=O)NC(C)(C)C)c1ccc2c(c1)OCO2 | 48 | 23 | 14 | 34 | 3.3 | 3.98 | – | – | – | – | – | – |
| CC(C)C[C@@H]1C(=O)N[C@H](C2Cc3ccccc3C2)C(=O)N1[C@@H](C(=O)N1CCOCC1)c1ccc(F)cc1F | 41 | 8 | 7 | 16 | 3.2 | 1.26 | 2150 | – | 100 | – | – | – |
| CC(C)C[C@@H]1C(=O)N[C@H](C2Cc3ccccc3C2)C(=O)N1[C@@H](C(=O)O)c1ccc(F)cc1F | 30 | 21 | 5 | 53 | 1.7 | 0.631 | 805 | 216 (≈ 473 µM) | 23 | – | – | – |
| CC(C)C[C@@H]1C(=O)N[C@H](C2Cc3ccccc3C2)C(=O)N1[C@@H](C(=O)NCC(F)(F)F)c1ccc(F)cc1 | – | – | – | – | 3.3 | – | – | – | – | – | – | – |
| CC(C)C[C@@H]1C(=O)N[C@H](C2Cc3ccccc3C2)C(=O)N1[C@@H](C(=O)NC(C)(C)C)c1ccc(N2CCC(O)CC2)cc1 | 24 | 21 | 10 | 26 | 2.4 | 3.98 | – | – | – | – | – | – |
| CC(C)C[C@@H]1C(=O)N[C@H](C2Cc3ccccc3C2)C(=O)N1[C@@H](C(=O)NCCO)c1ccc(F)cc1 | – | – | – | – | 2.3 | – | – | – | – | – | – | – |
| COc1ccc([C@H](C(=O)NC(C)(C)C)N2C(=O)[C@@H](C3Cc4ccccc4C3)NC(=O)[C@H]2CC(C)C)cc1F | – | – | – | – | 3.4 | – | – | – | – | – | – | – |
| CC(C)C[C@@H]1C(=O)N[C@H](C2Cc3ccccc3C2)C(=O)N1[C@@H](C(=O)N1CC(O)C1)c1ccc(F)cc1F | 12 | – | – | 19 | 2.8 | 0.631 | 540 | 187 (≈ 366 µM) | – | – | – | – |
| CCNS(=O)(=O)c1ccc(-c2ccc([C@H](C(=O)NC(C)(C)C)N3C(=O)[C@@H](C4Cc5ccccc5C4)NC(=O)[C@H]3CC(C)C)cc2)cc1 | – | – | – | – | 3.4 | – | – | – | – | – | – | – |
| CC(C)C[C@@H]1C(=O)N[C@H](C2Cc3ccccc3C2)C(=O)N1[C@@H](C(=O)N1CCC1)c1ccc(F)cc1F | 17 | 4 | 37 | 22 | 3.3 | 0.631 | 660 | 1 (≈ 2.02 µM) | 710 | – | – | – |
| CC(C)C[C@@H]1C(=O)N[C@H](C2Cc3ccccc3C2)C(=O)N1[C@@H](C(=O)N1CCN(C)CC1)c1ccc(F)cc1 | – | – | – | – | 2.7 | – | – | – | – | – | – | – |
| CC(C)C[C@@H]1C(=O)N[C@H](C2Cc3ccccc3C2)C(=O)N1[C@@H](C(=O)NC(C)(C)C)c1ccc2c(c1)CCO2 | 27 | 14 | 9 | 39 | 3.4 | 3.98 | – | – | – | – | – | – |
| CNC(=O)[C@@H](c1ccc(F)cc1F)N1C(=O)[C@@H](C2Cc3ccccc3C2)NC(=O)[C@H]1CC(C)C | 98 | 13 | 11 | 32 | 2.9 | 0.398 | 3690 | 89 (≈ 190 µM) | 82 | – | – | – |
| CC[C@@H](C)[C@@H]1C(=O)N[C@H](C2Cc3ccccc3C2)C(=O)N1[C@@H](C(=O)NC(C)C)c1ccc(N2CCOCC2)cc1 | 31 | 6 | 61 | 24 | 3 | 1.58 | – | – | – | – | – | – |
| CC(C)C[C@@H]1C(=O)N[C@H](C2Cc3ccccc3C2)C(=O)N1[C@@H](C(N)=O)c1ccc(F)cc1F | 22 | – | – | 33 | 2.5 | 0.501 | 560 | 1 (≈ 2.2 µM) | – | – | – | – |
| CCOc1ccc(C[C@H]2NC(=O)CCSSC[C@@H](C(=O)N3CCC[C@H]3C(=O)N[C@@H](CCCN)C(=O)NCC(N)=O)NC(=O)[C@H](CC(N)=O)NC(=O)[C@H]([C@@H](C)O)NC(=O)[C@H]([C@@H](C)CC)NC2=O)cc1 [ATOSIBAN] ([Mpa][dY](Et)ITNCP[Orn]G-NH2; disulfide 1-6) | – | – | – | – | – | 39.8 | – | – | – | 0.63 | 186 | 39.8 |

— ChEMBL document CHEMBL1138900, “2,5-diketopiperazines as potent, selective, and orally bioavailable oxytocin antagonists. 3. Synthesis, pharmacokinetics, and in vivo potency” (J Med Chem, 2006)
